Experimental data: ChEMBL document CHEMBL4265988, “Molecular tools that block maturation of the nuclear lamin A and decelerate cancer cell migration” (Bioorg Med Chem, 2018)
Activity calls are given as the source filed them. The rule behind the calls is not given here.

Legend:
[1] = target: T1, CAAX prenyl protease 1 homolog (Homo sapiens) (UniProt O75844); experiment: Inhibition of ZMPSTE24 in human U2OS cells assessed as increase in intracellular accumulation of prelamin A at 10 uM after 24 hrs by Western blot analysis relative to control; assay type: cell-based
T1 sequence (whole entry): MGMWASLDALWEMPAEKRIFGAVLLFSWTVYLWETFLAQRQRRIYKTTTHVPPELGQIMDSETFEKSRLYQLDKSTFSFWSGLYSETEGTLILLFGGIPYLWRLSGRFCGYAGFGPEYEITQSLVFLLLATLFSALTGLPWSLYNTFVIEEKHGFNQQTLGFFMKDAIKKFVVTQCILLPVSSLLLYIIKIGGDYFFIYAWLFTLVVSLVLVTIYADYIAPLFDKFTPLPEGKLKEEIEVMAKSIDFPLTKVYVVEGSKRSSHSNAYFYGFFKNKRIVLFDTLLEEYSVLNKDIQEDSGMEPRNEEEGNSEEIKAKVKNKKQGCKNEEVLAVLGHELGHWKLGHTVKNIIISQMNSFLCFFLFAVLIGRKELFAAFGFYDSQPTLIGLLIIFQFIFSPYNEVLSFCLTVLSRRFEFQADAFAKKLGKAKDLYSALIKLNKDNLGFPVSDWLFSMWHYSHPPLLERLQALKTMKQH
In short: (§1)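 Cells treated 24 h with 10 μM compound, lysates analysed by Western blot with prelamin A-specific antibody; prelamin A band normalised to tubulin and expressed relative to untreated control (set to 1); lopinavir run in parallel as reference.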

KP-4 [2] = experiment: Downregulation of MCM6 protein expression in human KP4 cells at 10 uM after 48 hrs by Western blot method; assay type: ADME, cell-based; conditions: kp-4, 48 h
KP-4 [3] = experiment: Antiproliferative activity against human KP4 cells at 10 uM after 7 days by crystal violet staining-based assay; assay type: cell-based; conditions: kp-4, 168 h
In short: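 Proliferation assay in KP-4 cells, single concentration 10 μM.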

[4] = target: T1, CAAX prenyl protease 1 homolog (Homo sapiens); experiment: Inhibition of ZMPSTE24 in human SW1990 cells assessed as increase in intracellular accumulation of prenylated prelamin A at 10 uM after 24 hrs by Western blot analysis relative to control; assay type: cell-based; in short: as §1
[5] = target: T1, CAAX prenyl protease 1 homolog (Homo sapiens); experiment: Inhibition of ZMPSTE24 in human KP4 cells assessed as increase in intracellular accumulation of prenylated prelamin A at 10 uM after 24 hrs by Western blot analysis relative to control; assay type: cell-based; in short: as §1
[6] = target: T1, CAAX prenyl protease 1 homolog (Homo sapiens); experiment: Inhibition of ZMPSTE24 in human HPAF2 cells assessed as increase in intracellular accumulation of prenylated prelamin A at 10 uM after 24 hrs by Western blot analysis relative to control; assay type: cell-based; in short: as §1
[7] = target: T1, CAAX prenyl protease 1 homolog (Homo sapiens); experiment: Inhibition of ZMPSTE24 in human HCT116 cells assessed as increase in intracellular accumulation of prenylated prelamin A at 10 uM after 24 hrs by Western blot analysis relative to control; assay type: cell-based; in short: as §1
HPAF-II [8] = experiment: Downregulation of MCM6 protein expression in human HPAF2 cells at 10 uM after 48 hrs by Western blot method; assay type: ADME, cell-based
KP-4 [9] = experiment: Induction of p21 accumulation in human KP4 cells at 10 uM after 48 hrs by Western blot method; assay type: cell-based; conditions: kp-4, 48 h
HPAF-II [10] = experiment: Induction of p21 accumulation in human HPAF2 cells at 10 uM after 48 hrs by Western blot method; assay type: cell-based
KP-4 [11] = experiment: Antimigratory activity against human KP4 cells at 10 uM after 10 days by crystal violet staining-based assay; assay type: functional, cell-based
In short: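 Transmigration assay in KP-4 cells; test agents at single 10 μM, with lopinavir and 0.15% DMSO (vehicle) in buffer as controls.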

| SMILES | fold change (FC) [1] | further results |
| --- | --- | --- |
| Cc1cc(OC(F)(F)F)cc(C(=O)N[C@H](C(=O)N[C@@H](Cc2ccccc2)C[C@H](O)[C@H](Cc2ccccc2)NC(=O)COc2c(C)cccc2C)C(C)C)c1 | 2.7 |  |
| COC(=O)[C@H](C)NC(=O)C(Cc1ccccc1)CP(=O)(O)[C@H](Cc1ccccc1)NC(=O)OCc1ccccc1 (some centres not stated) |  | Activity (KP-4 [2]): Non-Toxic; Activity (KP-4 [3]): Non-Toxic; fold change (FC) [4]: 7.4; fold change (FC) [5]: 3.6; fold change (FC) [6]: 2.2; fold change (FC) [7]: 2.2; Activity (HPAF-II [8]): Non-Toxic; Activity (KP-4 [9]): Non-Toxic; Activity (HPAF-II [10]): Non-Toxic; Activity (KP-4 [11]): Active |
| Cc1cccc(C)c1OCC(=O)N[C@@H](Cc1ccccc1)[C@@H](O)C[C@H](Cc1ccccc1)NC(=O)[C@@H](NC(=O)Cc1ccc(Cl)cc1)C(C)C | 2.8 |  |
| Cc1cccc(C)c1OCC(=O)N[C@@H](Cc1ccccc1)[C@@H](O)C[C@H](Cc1ccccc1)NC(=O)[C@@H](NC(=O)c1ccc([N+](=O)[O-])o1)C(C)C | 2.5 |  |
| Cc1cccc(C)c1OCC(=O)N[C@@H](Cc1ccccc1)[C@@H](O)C[C@H](Cc1ccccc1)NC(=O)[C@H](C(C)C)N1CCCNC1=O | 1.2 to 2.1 | fold change (FC) [4]: 4.9; fold change (FC) [5]: 2.5; fold change (FC) [6]: 2; fold change (FC) [7]: 1.4; Activity (KP-4 [11]): inactive |
| Cc1cccc(C)c1OCC(=O)N[C@@H](Cc1ccccc1)[C@@H](O)C[C@H](Cc1ccccc1)NC(=O)[C@@H](NC(=O)c1ccc2[nH]nnc2c1)C(C)C | 1.5 |  |
| Cc1cccc(C)c1OCC(=O)N[C@@H](Cc1ccccc1)[C@@H](O)C[C@H](Cc1ccccc1)NC(=O)[C@@H](NC(=O)C1CCC(=O)N1)C(C)C (some centres not stated) | 3.2 |  |
| Cc1cc(C)cc(C(=O)N[C@H](C(=O)N[C@@H](Cc2ccccc2)C[C@H](O)[C@H](Cc2ccccc2)NC(=O)COc2c(C)cccc2C)C(C)C)c1 | 3.4 |  |
| Cc1cccc(C)c1OCC(=O)N[C@@H](Cc1ccccc1)[C@@H](O)C[C@H](Cc1ccccc1)NC(=O)[C@@H](NC(=O)Cc1cccnc1)C(C)C | 1.7 |  |
| Cc1cccc(C)c1OCC(=O)N[C@@H](Cc1ccccc1)[C@@H](O)C[C@H](Cc1ccccc1)NC(=O)[C@@H](NC(=O)CC1CC1)C(C)C | 3 |  |
| Cc1cccc(C)c1OCC(=O)N[C@@H](Cc1ccccc1)[C@@H](O)C[C@H](Cc1ccccc1)NC(=O)[C@@H](NC(=O)C1CCCCN1)C(C)C (some centres not stated) | 2 |  |
| Cc1cccc(C)c1OCC(=O)N[C@@H](Cc1ccccc1)[C@@H](O)C[C@H](Cc1ccccc1)NC(=O)[C@@H](NC(=O)c1ccnc(Cl)c1)C(C)C | 3 |  |
| COc1cc(Cl)cc(C(=O)N[C@H](C(=O)N[C@@H](Cc2ccccc2)C[C@H](O)[C@H](Cc2ccccc2)NC(=O)COc2c(C)cccc2C)C(C)C)c1 | 2.7 |  |
| COc1cc(C(=O)N[C@H](C(=O)N[C@@H](Cc2ccccc2)C[C@H](O)[C@H](Cc2ccccc2)NC(=O)COc2c(C)cccc2C)C(C)C)cc(C(F)(F)F)c1 | 1.4 |  |
| Cc1cccc(C)c1OCC(=O)N[C@@H](Cc1ccccc1)[C@@H](O)C[C@H](Cc1ccccc1)NC(=O)[C@@H](NC(=O)c1cc(C(F)(F)F)cc(C(F)(F)F)c1)C(C)C | 2.1 |  |
| Cc1cccc(C)c1OCC(=O)N[C@@H](Cc1ccccc1)[C@@H](O)C[C@H](Cc1ccccc1)NC(=O)[C@@H](NC(=O)c1cc(Cl)cc(C(F)(F)F)c1)C(C)C | 2.4 |  |
| C[C@H](NC(=O)C(Cc1ccccc1)CP(=O)(O)[C@H](Cc1ccccc1)NC(=O)OCc1ccccc1)C(=O)O (some centres not stated) |  | inhibition [1]: inactive |
| Cc1cccc(C)c1OCC(=O)N[C@@H](Cc1ccccc1)[C@@H](O)C[C@H](Cc1ccccc1)NC(=O)[C@@H](NC(=O)c1ccc(Br)cn1)C(C)C | 2.1 |  |
